Data: ChEMBL document CHEMBL1149738, “New cytotoxic scalarane sesterterpenes from the Dictyoceratid sponge Strepsichordaia lendenfeldi” (J Nat Prod, 1992)
Converted amounts (≈) assume the structure as drawn. The source made the active and inactive calls. No cut-off for these calls is given here.

Columns and labels:
[1] = system: P388; test: Cytotoxicity against DBA/2 mouse P388 cells; format: functional, cell-based; details: DBA/2, P388
In short: (§1)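 Cultured tumour and normal cell lines: P-388 (lymphoid neoplasm, DBA/2 mouse), A-549 (human lung carcinoma), HT-29 (human colon carcinoma) and CV-1 (monkey kidney fibroblast). Potency was expressed as approximate IC50 values in μg/ml.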

[2] = system: A549; test: Cytotoxicity against human A549 cells; format: functional, cell-based; in short: as §1
[3] = system: HT-29; test: Cytotoxicity against human HT-29 cells; format: functional, cell-based; in short: as §1
[4] = Cytotoxicity against african green monkey CV1 cells; format: cell-based; details: chlorocebus aethiops, cv-1; in short: as §1
[5] = system: Bacillus subtilis; test: Antimicrobial activity against Bacillus subtilis; format: functional, organism-based
[6] = system: Staphylococcus aureus; test: Antimicrobial activity against Staphylococcus aureus; format: functional, organism-based

| Compound | IC50 [1] [µg/mL] | IC50 [2] [µg/mL] | Activity [3] | Activity [4] | Activity [5] | Activity [6] |
| --- | --- | --- | --- | --- | --- | --- |
| CC[C@@]1(C)CCC[C@]2(C)[C@H]3C[C@H](OC(C)=O)[C@]4(C)[C@@H](C=O)[C@H](C(C)=O)[C@@H](O)C[C@H]4[C@]3(C)CC[C@@H]12 | 0.1 (≈ 0.211 µM) | 0.1 (≈ 0.211 µM) | Active | Active | – | – |
| CCC(=O)O[C@H]1C[C@H]2[C@]3(C)CC[C@H]4[C@@](C)(CC)CCC[C@]4(C)[C@H]3C[C@H](OC(C)=O)[C@]2(C)[C@@H](C=O)[C@@H]1C(C)=O | 0.67 (≈ 1.26 µM) | 0.67 (≈ 1.26 µM) | – | – | Active | – |
| CC[C@@]1(C)CCC[C@]2(C)[C@H]3C[C@H](OC(C)=O)[C@]4(C)[C@@H](C=O)[C@H](C(C)=O)[C@@H](OC(=O)C[C@@H](C)O)C[C@H]4[C@]3(C)CC[C@@H]12 | 0.23 (≈ 0.41 µM) | 0.66 (≈ 1.18 µM) | – | – | Active | Active |
| CC[C@@]1(C)CCC[C@]2(C)[C@H]3C[C@H](OC(C)=O)[C@]4(C)[C@@H](C=O)[C@H](C(C)=O)[C@@H](OC(C)=O)C[C@H]4[C@]3(C)CC[C@@H]12 | 0.91 (≈ 1.76 µM) | 0.88 (≈ 1.7 µM) | – | – | Active | – |
| CCC(=O)OC(CC)CC(=O)O[C@H]1C[C@@H]2[C@@]3(C)CCC[C@](C)(CC)[C@@H]3CC[C@@]2(C)[C@@H]2CC=C(C(C)=O)[C@H](C=O)[C@@]12C (stereo partly drawn) | < 0.12 | 0.21 (≈ 0.368 µM) | – | – | Active | – |
| CCC(CC(=O)O[C@H]1C[C@@H]2[C@@]3(C)CCC[C@](C)(CC)[C@@H]3CC[C@@]2(C)[C@@H]2CC=C(C(C)=O)[C@H](C=O)[C@@]12C)OC(C)=O (stereo partly drawn) | < 0.12 | 0.25 (≈ 0.449 µM) | – | – | Active | – |
| CC[C@@]1(C)CCC[C@]2(C)[C@H]3C[C@H](OC(=O)CC(C)OC(C)=O)[C@]4(C)[C@@H](C=O)C(C(C)=O)=CC[C@H]4[C@]3(C)CC[C@@H]12 (stereo partly drawn) | 0.2 (≈ 0.368 µM) | 0.2 (≈ 0.368 µM) | Active | Active | – | – |
| CCC(O)CC(=O)O[C@H]1C[C@H]2[C@]3(C)CC[C@H]4[C@@](C)(CC)CCC[C@]4(C)[C@H]3C[C@H](OC(C)=O)[C@]2(C)[C@@H](C=O)[C@@H]1C(C)=O (stereo partly drawn) | 0.5 (≈ 0.87 µM) | 0.5 (≈ 0.87 µM) | Active | Active | – | – |
